Active and inactive are the calls of the source. The rule behind the calls is not given here.
Assays:
Aspergillus fumigatus [1] = assay: Induction of change in mitochondrial hypoxia responsive domain protein level in iTRAQ121 labelled cell wall fraction of drug-susceptible Aspergillus fumigatus KU80 delta-akuB at 0.12 ug/ml after 48 hrs in YPD medium by MS (MS/MS) analysis relative to control; assay type: functional
How it was run: (§1)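 Conidia (1 × 10⁵/ml) grown in YPD, 37°C, 225 rpm, ± 0.12 μg/ml caspofungin; filtrate taken as secreted fraction, French-press lysate 5,000 × g pellet as cell wall/plasma membrane. Trypsin digests 8-plex iTRAQ-labelled (drug-free channels as references), pooled, 2D-chromatography, MS/MS. Median-normalized; protein ratio = median of unique-peptide ratios, log2 normalized.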

Aspergillus fumigatus [2] = assay: Induction of change in ribosomal protein L35, putative protein level in iTRAQ114 labelled secreted fraction of drug-susceptible Aspergillus fumigatus KU80 delta-akuB at 0.12 ug/ml after 24 hrs in YPD medium by MS (MS/MS) analysis relative to control; assay type: functional; how it was run: as §1
Aspergillus fumigatus [3] = assay: Induction of change in 60s ribosomal protein l21 protein level in iTRAQ114 labelled secreted fraction of drug-susceptible Aspergillus fumigatus KU80 delta-akuB at 0.12 ug/ml after 24 hrs in YPD medium by MS (MS/MS) analysis relative to control; assay type: functional
How it was run: (§2)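 Conidia at 1 × 10⁵/ml grown shaking at 37°C in YPD with or without 0.12 μg/ml caspofungin; mycelia filtered at 24 or 48 h. Secreted fraction taken from the filtrate; cell wall/plasma membrane pellet recovered after French-press lysis and a 5,000 × g spin. Proteins trypsin-digested and iTRAQ-labelled, drug vs no-drug channels at each time, then 2D LC-MS/MS. Protein ratio is the median of ratios from uniquely assigned peptides after median normalization.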

Aspergillus fumigatus [4] = assay: Induction of change in 14-3-3 family protein ArtA, putative protein level in iTRAQ-116 labelled secreted fraction of drug-susceptible Aspergillus fumigatus KU80 delta-akuB at 0.12 ug/ml after 48 hrs in YPD medium by MS (MS/MS) analysis relative to control; assay type: functional; how it was run: as §2
Aspergillus fumigatus [5] = assay: Induction of change in Ribosomal protein S21e gene expression in drug-susceptible Aspergillus fumigatus KU80 delta-akuB at 0.12 ug/ml after 24 hrs in YPD medium by microarray analysis relative to control; assay type: functional
How it was run: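 Mycelia grown in YPD ± 0.12 μg/ml caspofungin (1 × 10⁵ conidia/ml, 37°C, shaking) and harvested at 24 or 48 h. Total RNA extracted, DNase-treated and quality-checked; 2 μg labelled per TIGR SOP M007 and hybridized to whole-genome arrays. Three independent experiments with dye flip (6 replicates); drug vs untreated fold change.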

Aspergillus fumigatus [6] = assay: Induction of change in outer mitochondrial membrane protein porin protein level in iTRAQ-116 labelled secreted fraction of drug-susceptible Aspergillus fumigatus KU80 delta-akuB at 0.12 ug/ml after 48 hrs in YPD medium by MS (MS/MS) analysis relative to control; assay type: functional; how it was run: as §1
Aspergillus fumigatus [7] = assay: Induction of change in cytosolic small ribosomal subunit S15, putative protein level in iTRAQ114 labelled cell wall fraction of drug-susceptible Aspergillus fumigatus KU80 delta-akuB at 0.12 ug/ml after 24 hrs in YPD medium by MS (MS/MS) analysis relative to control; assay type: functional; how it was run: as §2
Aspergillus fumigatus [8] = assay: Induction of change in alkaline serine protease protein level in iTRAQ114 labelled cell wall fraction of drug-susceptible Aspergillus fumigatus KU80 delta-akuB at 0.12 ug/ml after 24 hrs in YPD medium by MS (MS/MS) analysis relative to control; assay type: functional; how it was run: as §2
Aspergillus fumigatus [9] = assay: Antifungal activity against drug-resistant Aspergillus fumigatus EMFR-S678P assessed as change in hyphal morphology by YPD medium; assay type: functional; conditions: read-out: MEC
How it was run: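 CLSI M38-A2 broth microdilution, run in triplicate in RPMI or YPD medium as the line specifies. Caspofungin was dissolved in sterile water. The minimum effective concentration (MEC) was the lowest concentration giving a significant change in hyphal morphology visible to the eye.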

Aspergillus fumigatus [10] = assay: Induction of change in cytochrome c protein level in iTRAQ114 labelled secreted fraction of drug-resistant Aspergillus fumigatus EMFR-S678P at 0.12 ug/ml after 24 hrs in YPD medium by MS (MS/MS) analysis relative to control; assay type: functional
How it was run: (§3)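 Conidia at 1 × 10⁵/ml were grown at 37°C, shaking at 225 rpm, in YPD with or without 0.12 μg/ml caspofungin for 24 or 48 h. The culture filtrate was kept as the secreted fraction. Mycelia were lysed by French press in HEPES/glycerol/EDTA/PMSF/DTT buffer, and the 5,000 × g pellet was washed to give CW/PM. Proteins were reduced, alkylated and trypsin-digested at 37°C overnight, then iTRAQ-labelled and run by 2D LC-MS/MS. Ratios are the median of unique-peptide ratios, median-normalized, versus the no-drug control.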

Aspergillus fumigatus [11] = assay: Induction of change in pyruvate decarboxylase PdcA, putative protein level in iTRAQ-118 labelled cell wall fraction of drug-resistant Aspergillus fumigatus EMFR-S678P at 0.12 ug/ml after 24 hrs in YPD medium by MS (MS/MS) analysis relative to control; assay type: functional, organism-based; how it was run: as §3
Aspergillus fumigatus [12] = assay: Induction of change in transcriptional repressor TupA/RocA, putative protein level in iTRAQ-118 labelled cell wall fraction of drug-resistant Aspergillus fumigatus EMFR-S678P at 0.12 ug/ml after 24 hrs in YPD medium by MS (MS/MS) analysis relative to control; assay type: functional; how it was run: as §3
Aspergillus fumigatus [13] = assay: Induction of change in PT repeat family protein level in iTRAQ114 labelled secreted fraction of drug-susceptible Aspergillus fumigatus KU80 delta-akuB at 0.12 ug/ml after 24 hrs in YPD medium by MS (MS/MS) analysis relative to control; assay type: functional; how it was run: as §2
Aspergillus fumigatus [14] = assay: Induction of change in pyruvate decarboxylase PdcA, putative protein level in iTRAQ-118 labelled cell wall fraction of drug-susceptible Aspergillus fumigatus KU80 delta-akuB at 0.12 ug/ml after 24 hrs in YPD medium by MS (MS/MS) analysis relative to control; assay type: functional; how it was run: as §1

## CC[C@H](C)C[C@H](C)CCCCCCCCC(=O)N[C@H]1C[C@@H](O)[C@@H](NCCN)NC(=O)[C@@H]2[C@@H](O)CCN2C(=O)[C@H]([C@H](O)CCN)NC(=O)[C@H]([C@H](O)[C@@H](O)c2ccc(O)cc2)NC(=O)[C@@H]2C[C@@H](O)CN2C(=O)[C@H]([C@@H](C)O)NC1=O [CASPOFUNGIN]
Aspergillus fumigatus [1]
  fold change (FC): -2.1
Aspergillus fumigatus [2]
  fold change (FC): 1.4
Aspergillus fumigatus [3]
  fold change (FC): -1
Aspergillus fumigatus [4]
  fold change (FC): -2
Aspergillus fumigatus [5]
  fold change (FC): 3.6
Aspergillus fumigatus [6]
  fold change (FC): -1.2
Aspergillus fumigatus [7]
  fold change (FC): 1.9
Aspergillus fumigatus [8]
  fold change (FC): 1.3
Aspergillus fumigatus [9]
  minimal effective concentration: > 16 µg/mL
Aspergillus fumigatus [10]
  fold change (FC): -1.07
Aspergillus fumigatus [11]
  Activity: inactive
Aspergillus fumigatus [12]
  fold change (FC): 1.32
Aspergillus fumigatus [13]
  fold change (FC): -3.5
Aspergillus fumigatus [14]
  fold change (FC): -2.3
